# Assay outcomes (PubChem)
# T cruzi growth-1 – T. cruzi intracellular proliferation inhibitors, primary screen, cell-based, beta-gal Tulahuen parasites, NIH3T3 host, luminescence. T. cruzi beta-gal in NIH3T3, GalScreen luminescence, 90 h. inhibition, % at 8.34 µM. 77,000 tested, 5.9% active;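 active means mean inhibition above about 93%, with at least 55% of replicates each passing it, limit read from the data, passing the limit was not always enough; inconclusive means only one of those two conditions holds; inactive means neither condition holds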
# Pf Dd2 growth – P. falciparum Dd2 growth inhibitors, primary screen, SYBR Green fluorescence, single dose replicates; AID 1159554, 2015; 72 h; hits give low values; activity change, % at 10 µM; 94,000 tested, 2.3% active; in the data active means activity change below about -80%; inconclusive means no clear call, values can overlap the other calls
# KDM4C inh – inhibitors of GASC-1 (KDM4C) histone demethylase, primary screen, biochemical, single concentration HTS; GST-KDM4C 2-372, H3K9me3 peptide, LANCE TR-FRET; inhibition, % at 12.5 µM; 96,000 tested, 0.15% active; AID 720574, 2013;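 active means mean replicate inhibition above about 25%, with at least 55% of replicates also reaching it, limit read from the data, passing the limit was not always enough; inconclusive means only one of those two conditions met; inactive means neither condition met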
#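 System – N-terminal GST-fused human GASC-1 (KDM4C) fragment, residues 2-372 · Input – enzyme final amount 10 nM · Technique – LANCE TR-FRET, Eu antibody, ULight-streptavidin, EDTA, ex 340 nm, em 618/671 nm · Medium – HEPES buffer, pH 7.5, plus ascorbate · Incubation – enzyme reaction 30 min, then detection 60 min, both room temperature · Reagent – H3K9me3 peptide with Fe(II)/2OG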
# IDH1 mut inh – inhibitors of IDH1 R132H reductase, primary screen, biochemical, plate reader, single point. 70,000 tested, 0.18% active. Isocitrate dehydrogenase [NADP] cytoplasmic (Homo sapiens), O75874. AID 624101, 2012. diaphorase/resazurin fluorescence, 60 min. inhibition, % at 10 µM; in the data active means inhibition above about 34%; inconclusive means no clear call, values can overlap the other calls; inactive means below about 11%;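 further: 0% = DMSO and 100% = no enzyme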
# Target sequence (O75874 whole entry R132H): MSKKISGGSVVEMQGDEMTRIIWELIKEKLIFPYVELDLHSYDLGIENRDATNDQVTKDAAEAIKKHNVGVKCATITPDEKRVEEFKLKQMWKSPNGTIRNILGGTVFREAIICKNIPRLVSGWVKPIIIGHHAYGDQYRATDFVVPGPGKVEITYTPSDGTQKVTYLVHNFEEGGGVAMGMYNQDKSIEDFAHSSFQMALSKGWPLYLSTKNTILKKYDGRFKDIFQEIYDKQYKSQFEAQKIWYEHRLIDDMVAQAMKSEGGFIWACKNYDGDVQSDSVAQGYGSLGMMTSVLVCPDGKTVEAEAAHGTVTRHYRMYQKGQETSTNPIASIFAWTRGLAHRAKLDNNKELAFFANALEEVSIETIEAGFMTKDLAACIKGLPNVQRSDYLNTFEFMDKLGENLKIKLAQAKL
# T cruzi growth-2 – T. cruzi intracellular proliferation inhibitors, confirmation, cell-based, NIH3T3 host, beta-gal parasite, luminescence, cherry-pick. shares compounds with T cruzi growth-1. T. cruzi beta-gal in NIH3T3, GalScreen luminescence, 90 h. inhibition, % at 8.35 µM. 5,600 tested, 72% active. AID 651739, 2012;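 active means mean replicate inhibition above about 95% and at least 55% of replicates individually reaching it, limit read from the data; inconclusive means only one of the two criteria is met; inactive means neither criterion is met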
# T cruzi growth-3 – inhibitors of intracellular T. cruzi replication, confirmation, NIH3T3 host cells, beta-gal parasites, cherry-pick, set 2; inhibition, % at 2.09 µM; shares compounds with T cruzi growth-1; AID 651740, 2012; T. cruzi beta-gal in NIH3T3, GalScreen luminescence, 90 h; 5,600 tested, 21% active;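 active means mean inhibition above about 95%, with at least 55% of replicates also reaching it, limit read from the data; inconclusive means meets just one of the two conditions; inactive means meets neither condition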;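 further: plate controls were neutral control median for no effect and positive control median for full effect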
# 3T3 cytotox – cytotoxicity in mouse NIH/3T3 fibroblasts, confirmation, cytotoxicity control for T. cruzi proliferation inhibitor project, cell-based, cherry-pick, single point | shares compounds with T cruzi growth-1 | NIH/3T3 viability, CellTiter-Glo ATP luminescence, 90 h | cytotoxicity (signal decrease), % at 8.35 µM | 5,600 tested, 14% active;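 active means mean signal decrease across replicates above about 35% based on untreated-well scatter, with enough replicates individually passing, limit read from the data; inconclusive means no rule stated though some were filed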;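 further: 0% = median of neutral control wells and 100% = median of positive control wells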
# NIH3T3 tox 2 – NIH/3T3 fibroblast cytotoxicity, confirmation, cytotoxicity control, cell-based, cherry-pick, single point, set 2; shares compounds with T cruzi growth-1; 5,600 tested, 56% active; NIH/3T3 viability, CellTiter-Glo ATP luminescence, 90 h; inhibition, % at 24.9 µM;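 active means mean loss of cell viability signal at or above a set limit, and enough replicates individually reaching it; inconclusive means meets only the mean limit or only the replicate share; inactive means meets neither condition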;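 further: 0% = median of neutral control wells and 100% = median of positive control wells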
# Starred values were filed as active, the others as inactive; ? = inconclusive; . = not tested or not shown. An excerpt weighted towards active compounds, which were near 5.8% of everything screened.
SMILES,T cruzi growth-1,Pf Dd2 growth,KDM4C inh,IDH1 mut inh,T cruzi growth-2,T cruzi growth-3,3T3 cytotox,NIH3T3 tox 2
CC(C)CC#Cc1ccc([C@@H]2[C@@H](CO)N3CCCCN(C(=O)Nc4ccccc4)C[C@@H]23)cc1,111*,9,-1,.,97*,93,30,103*
COC(=O)[C@H]1[C@H](CO)[C@H]2Cn3c(ccc(/C=C/c4ccccc4)c3=O)[C@H]2N1C(=O)c1cnccn1,101*,-11,-2,.,40,8,-14,40*
O=C(c1cccc(F)c1)N1CC[C@@H]2[C@@H](CO)Nc3ccc(-c4ccccc4F)cc3[C@@H]21,40,7,0,.,.,.,.,.
COc1cccc(NC(=O)N(C)C[C@H]2Oc3cc(C#Cc4ccc(F)cc4)ccc3S(=O)(=O)N([C@@H](C)CO)C[C@H]2C)c1,116*,-49,0,.,89,102*,4,26
C[C@H]1CN([C@@H](C)CO)S(=O)(=O)c2ccc(/C=C/c3ccccc3)cc2O[C@H]1CN(C)C(=O)Nc1cccc(F)c1,123*,-33,0,0,106*,103*,39*,38*
O=C(O)C1CC=CCC1C(=O)Nc1ccc(Cc2ccncc2)cc1 (stereo unspecified),.,.,.,0,.,.,.,.
C[C@H]1CN([C@@H](C)CO)S(=O)(=O)c2ccc(C#Cc3ccc(F)cc3)cc2O[C@H]1CN(C)S(C)(=O)=O,118*,-36,1,-2,105*,59,20,2
C[C@@H]1CN([C@@H](C)CO)C(=O)c2cc(NS(=O)(=O)c3ccc(Cl)cc3)ccc2O[C@@H](C)CCCCO[C@H]1CN(C)S(=O)(=O)c1ccc(Cl)cc1,111*,-31,-1,0,108*,79,22,-2
COc1ccc(CN(C)C[C@H]2OCCCC[C@H](C)Oc3ccc(NC(=O)Nc4cccc5ccccc45)cc3C(=O)N([C@@H](C)CO)C[C@H]2C)cc1,?,?,-4,2,106*,92,25,?
C[C@@H]1CCCCO[C@@H](CN(C)Cc2ccncc2)[C@@H](C)CN([C@@H](C)CO)C(=O)c2cc(NC(=O)NC3CCCCC3)ccc2O1,103*,-5,0,-1,35,1,-31,3
COc1ccc(NC(=O)N2CCCCN3[C@H](CO)[C@@H](c4ccc(C#CCC(C)C)cc4)[C@H]3C2)cc1,122*,-68,-1,.,88,101*,117*,106*
Cc1ccc(S(=O)(=O)N(CC(=O)O)c2ccc(C)c(C)c2)cc1,.,.,.,1,.,.,.,.
CCCN(C)C[C@@H]1OCCCC[C@@H](C)Oc2ccc(NS(=O)(=O)c3ccc(OC)cc3)cc2C(=O)N([C@@H](C)CO)C[C@@H]1C,.,.,0,-2,.,.,.,.
C[C@@H]1CN([C@@H](C)CO)S(=O)(=O)c2ccc(-c3cccnc3)cc2O[C@@H]1CN(C)Cc1cccnc1,63,-3,0,.,.,.,.,.
COc1ccccc1N1C(=O)C2C(c3ccc(F)cc3)NC(Cc3ccccc3)(C(=O)O)C2C1=O (stereo unspecified),.,.,.,0,.,.,.,.
Cc1ccc(S(=O)(=O)N(C)C[C@@H]2Oc3cc(C#CC4CCCC4)ccc3S(=O)(=O)N([C@H](C)CO)C[C@@H]2C)cc1,125*,-29,0,0,89,103*,7,4
COc1ccc(S(=O)(=O)N(C)C[C@H]2Oc3cc(C#CC4CCCCC4)ccc3S(=O)(=O)N([C@H](C)CO)C[C@H]2C)cc1,55,-66,-1,-2,.,.,.,.
O=C(Nc1ccc(F)cc1)N1CCCCN2[C@H](C1)[C@@H](c1ccc(C#CC3CC3)cc1)[C@@H]2CO,99*,-11,0,.,101*,104*,25,105*
CCCN1[C@H](C(=O)N(C)C)[C@@H](CO)[C@@H]2Cn3c(ccc(/C=C/c4ccccc4)c3=O)[C@@H]21,34,.,3,.,.,.,.,.
COC(=O)Cn1c(=O)n(Cc2ccco2)c(=O)c2c3c(sc21)CCCC3,.,.,.,0,.,.,.,.
CCn1c(SCC(=O)Nc2ccc(C(C)=O)cc2)nnc1-c1cc(Br)ccc1O,.,.,.,0,.,.,.,.
C[C@H]1CN([C@@H](C)CO)C(=O)c2cccc(NC(=O)c3nc4ccccc4s3)c2O[C@@H]1CN(C)C(=O)Nc1ccc(C(F)(F)F)cc1,82,-56,0,.,.,.,.,.
CCOc1ccc(-n2c(SCC(=O)c3ccccc3)nnc2-c2ccncc2)cc1,.,.,.,-1,.,.,.,.
Cc1ccc(-c2ccc([C@@H]3[C@@H](CO)N4CCCCN(C(=O)c5ccc(F)cc5)C[C@@H]34)cc2)cc1,107*,-6,0,.,101*,53,-12,57*
Cc1cccc(-c2ccc(C3[C@@H]4CN(Cc5ccccc5F)C[C@H]3N4)cc2)c1 (stereo partly specified),.,7,1,.,.,.,.,.
SMILES,T cruzi growth-1,Pf Dd2 growth,KDM4C inh,IDH1 mut inh,T cruzi growth-2,T cruzi growth-3,3T3 cytotox,NIH3T3 tox 2
COc1cccc(NC(=O)N(C)C[C@@H]2Oc3cc(C#Cc4ccccc4)ccc3S(=O)(=O)N([C@H](C)CO)C[C@H]2C)c1,?,?,.,-1,99*,92,52*,39*
COc1cccc(-c2ccc3c(c2)O[C@@H](CN(C)C(=O)C2CCC2)[C@@H](C)CN([C@H](C)CO)S3(=O)=O)c1,44,10,0,0,.,.,.,.
COc1cccc2cc(-c3nnc(SCC(=O)Nc4cccc(Br)c4)n3C)oc12,.,.,.,0,.,.,.,.
C[C@H](CO)N1C[C@H](C)[C@H](CN(C)S(=O)(=O)c2cccs2)Oc2ncc(C#Cc3cccc(F)c3)cc2C1=O,98*,-39,-3,.,110*,69,2,5
C[C@@H]1CN([C@@H](C)CO)C(=O)CCCn2nncc2CO[C@@H]1CN(C)Cc1ccc(C(=O)O)cc1,.,14,0,.,.,.,.,.
C[C@H](CO)N1C[C@H](C)[C@H](CN(C)C(=O)Nc2ccccc2)OCc2ccccc2-c2c(n(C)c3ccccc23)C1=O,49,-14,-1,-5,.,.,.,.
CCOC(=O)c1c(C)c(C#N)c(/N=C/N(C)C)n1-c1ccc(Cl)cc1Cl,.,.,.,2,.,.,.,.
